# Screening results as filed in PubChem BioAssay.
# Most compounds without a hit are left out; they make up all but 2.4% or so of the library.
# sPLA2-III inh = Inhibits HGIII-sPLA2 liposome hydrolysis, primary screen; Q9NZ20; 370,000 tested, 0.56% active; QFRET BODIPY PC-A2 liposome hydrolysis, fluorescence; inhibition, % at 12.2 µM;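 active = inhibition above mean plus 3 SD of compounds lying within the high and low control bounds, cut at about 19% in these data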;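 also: 0% = median of test compound wells and 100% = no enzyme DMSO wells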
# Target sequence (Q9NZ20 whole entry, looked up): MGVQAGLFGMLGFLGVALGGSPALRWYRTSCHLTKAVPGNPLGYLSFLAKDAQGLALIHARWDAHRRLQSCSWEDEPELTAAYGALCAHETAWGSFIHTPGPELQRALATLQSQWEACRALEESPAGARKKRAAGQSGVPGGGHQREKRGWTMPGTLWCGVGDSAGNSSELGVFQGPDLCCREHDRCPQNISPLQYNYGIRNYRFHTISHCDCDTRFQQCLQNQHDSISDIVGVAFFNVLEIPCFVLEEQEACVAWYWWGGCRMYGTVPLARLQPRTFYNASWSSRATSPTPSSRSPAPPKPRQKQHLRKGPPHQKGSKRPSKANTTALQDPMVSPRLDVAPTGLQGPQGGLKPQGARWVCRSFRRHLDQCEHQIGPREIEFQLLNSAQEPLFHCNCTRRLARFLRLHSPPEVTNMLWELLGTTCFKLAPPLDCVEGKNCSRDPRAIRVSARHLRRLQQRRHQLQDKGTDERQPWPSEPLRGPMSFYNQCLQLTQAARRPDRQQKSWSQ
# IMP-1 inhibitor = blocks Pseudomonas aeruginosa IMP-1 metallo-beta-lactamase. inhibition, % at 5.6 µM. 290,000 tested, 0.45% active. purified IMP-1, nitrocefin hydrolysis, epi-absorbance fluorescence;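 active = inhibition above the mean plus 3 SD of all compounds in the same screening run, cut at about 4.5% in these data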;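 also: 0% = IMP-1 with DMSO and 100% = DMSO wells lacking enzyme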
#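 System: purified IMP-1 / Input: IMP-1 dispensed at 0.2 nM / Medium: 50 mM HEPES pH 7.1, 50 µM ZnSO4, 0.05% Brij 35 / Timing: 15 min enzyme–compound preincubation, then 25 min nitrocefin reaction, 25 °C / Technique: plate fluorescence quenching by hydrolysis product, ex 480/em 530 nm / Repeats: singlicate testing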
# PfM18AAP inh = blocks P. falciparum M18 aspartyl aminopeptidase. recombinant PfM18AAP, H-Glu-NHMec fluorogenic cleavage. 290,000 tested, 1.2% active. inhibition, % at 7.35 µM;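 active = inhibition above the campaign mean inhibition over all tested compounds plus 3 SD, cut at about 28% in these data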;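 also: 0% = plate median of test compound wells and 100% = 2 mM ZnCl2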
# VIM-2 inhibitor = blocks Pseudomonas aeruginosa VIM-2 metallo-beta-lactamase; purified VIM-2, nitrocefin hydrolysis, epi-absorbance fluorescence; inhibition, % at 5.6 µM; 290,000 tested, 0.89% active;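 active = inhibition above the mean of all tested compounds plus 3 SD, cutoff set per screening run, cut at about 7.5% in these data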;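 also: red hydrolysis product quenches plate fluorescence so inhibitors raise well fluorescence; 0% = enzyme with DMSO and 100% = DMSO without enzyme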
# Starred values were filed as active, the others as inactive; . = no result given.
SMILES,sPLA2-III inh,IMP-1 inhibitor,PfM18AAP inh,VIM-2 inhibitor
CCc1cccc(C)c1NC(=O)C1=C(C(=O)O)CCCC1,-1.7,7.8*,-0.9,0.2
CC[n+]1c(C)sc2sc3ccccc3c21,.,-4.5,60.3*,-1.6
O=c1c2cc3cc4c(cc3nc2ncn1Cc1cccnc1)OCO4,-3.3,.,.,.
Cc1cn([C@H]2C[C@H](O)[C@@H](CNCc3ccccc3OCCCN3CCOCC3)O2)c(=O)[nH]c1=O,2.9,.,.,.
COc1ccc(-c2cc(C(F)(F)F)nc(N3CCCCC3)n2)cc1OC,3.5,-3.5,0.3,-3.4
CCN(CC)c1ccc(C=Nc2ccc(N(C)C)cc2)c(O)c1,-2.3,-6.5,18.5,-2.8
CCOc1ccc(C(=O)CCC(=O)N2CCN(c3ccc(O)cc3)CC2)cc1,1.9,.,.,.
O=C(O)C(=O)Cc1c[nH]c2ccccc12,3.2,4.5*,12.2,-1.4
Cc1c(Cc2ccccc2)sc(/N=C/c2c(O)ccc3ccccc23)c1C(N)=O,.,-3.4,41.6*,-4.8
O=C(CSc1ccccc1Cl)NC1CCCc2ccccc21 (stereo not given),-2.8,0.3,2.7,-2.5
COc1ccc(CN2CCN(c3ccccc3OC)CC2)c(OC)c1,-0.8,0.5,-1.9,0.0
O=C(N/N=C/c1c[nH]c2ccccc12)c1[nH]c2ccc(Br)cc2c1-c1ccccc1,22.0*,-1.4,3.8,-3.8
COC(=O)c1c(-c2cccs2)csc1NC(=O)c1cccnc1,5.9,-2.8,5.2,11.1*
C[C@H]1[C@@H](NCc2ccccc2)CC[C@@]23CCCN2C(=O)CCC[C@@H]13,2.4,.,.,.
CCOC(=O)c1csc(NC(=O)CCS(=O)(=O)c2ccc(Cl)cc2)n1,-2.3,.,.,.
Cc1ccccc1C(=O)N1CCN(C(c2ccccc2)c2ccccc2)CC1,-5.9,32.8*,-0.5,-1.7
NNc1nc2c(Cl)ccc(Cl)c2s1,21.9*,-1.9,10.1,2.4
Cc1ccc(Nc2c(-c3ccccn3)nc3ccc(C)cn23)cc1,10.6,-5.1,1.3,-4.0
CON(c1nc(N(C)C)nc(N(C)C)n1)S(=O)(=O)c1ccccc1Cl,7.7,-0.7,-1.3,-2.4
Cc1c(Cc2ccccc2)sc(N)c1C(N)=O,.,-5.2,42.3*,-4.2
CCOC(=O)c1c(C)n(C)c2ccc(OCC(O)CNCCc3ccccc3)cc12 (stereo not given),-12.9,1.9,0.5,9.7*
CC(=O)N1CCN(C2=NC(=O)N(c3ccc(Br)cc3)C(=O)C2)CC1,0.0,.,.,.
O=C(Nc1ccccc1C(F)(F)F)OCCN1C(=O)CCC12CCC(c1ccccc1)CC2 (stereo not given),2.8,.,.,.
O=C(NC1CCCCN(Cc2cccc(Cl)c2)C1=O)c1ccccn1 (stereo not given),-3.4,.,.,.
CCC(c1ccc(OC)cc1)c1cn(C)c2ccccc12 (stereo not given),-11.2,.,.,.
SMILES,sPLA2-III inh,IMP-1 inhibitor,PfM18AAP inh,VIM-2 inhibitor
C[C@H]1CCCC(=O)N[C@@H](c2ccccc2)[C@@H](C)CCCC(=O)N[C@H]1c1ccccc1,-1.8,.,.,.
O=c1c2cc(N3CCOCC3)ccc2[nH]c(=S)n1Cc1ccccc1Cl,3.1,-1.5,1.6,-2.1
O=C(CSc1c(Cl)cccc1Cl)NC1CCCc2ccccc21 (stereo not given),4.0,8.0*,2.8,1.2
CCc1cc(=O)oc2cc(C)cc(OC(=O)c3ccco3)c12,-0.1,-2.6,6.9,11.0*
CCc1ccc(N2CC(C(=O)OCC(=O)N(CC)c3c(N)n(Cc4ccccc4)c(=O)[nH]c3=O)CC2=O)cc1 (stereo not given),-1.5,.,.,.
CC(=NNC(=S)Nc1ccccc1)c1ccccn1,20.8*,.,.,.
CCN1CCN(C(=O)CCNC(=O)Cn2ccc3ccccc3c2=O)CC1,2.3,-1.5,-6.5,-7.5
COc1ccccc1N1CCN(C(=O)c2cc3c(=O)n4cccc(C)c4nc3s2)CC1,2.8,0.0,4.4,10.3*
O=C(OCCCN1CCOCC1)c1ccc(O)c(O)c1,15.4,-3.0,43.6*,-3.2
CC(=O)c1cccc(NC(=O)C2(C)Cc3c(-c4ccccc4)ccnc3O2)c1 (stereo not given),4.7,.,.,.
C=CCn1c(-c2cccn(Cc3cccc(Cl)c3)c2=O)n[nH]c1=S,8.1,-0.5,0.4,3.4
C[C@H]1[C@@H](OC(=O)NCc2cccc(C(F)(F)F)c2)CC[C@@]23CCCN2C(=O)CCC[C@@H]13,-0.3,.,.,.
N/N=C/C(=N\Nc1ccc(Cl)cc1)C(=O)c1ccncc1,-25.9,-3.4,4.4,8.8*
COc1ccc(N2CSC3=C(C#N)C(c4cccs4)CC(=O)N3C2)cc1 (stereo not given),8.7,-3.1,43.0*,-2.8
N#Cc1c(-c2ccccc2)cc(-c2cccs2)nc1SCC(=O)O,-13.4,-5.4,3.6,0.6
CCn1c(SCc2nc3sc(C(=O)O)c(C)c3c(=O)[nH]2)nc2ccccc21,-5.6,-3.7,33.0*,-3.8
Cc1c(O)ccc2c3c(c(=O)oc12)CCCC3,-13.1,-5.2,14.9,10.1*
COc1ccc(OC)c(NC(=O)Nc2nc(C(C)N)cs2)c1 (stereo not given),7.6,.,.,.
O=C(c1ccco1)N1CCN(c2ncnc3c2oc2ccccc23)CC1,-0.6,-3.4,13.2,10.0*
CS(=O)(=O)Nc1cccc(NC(=O)C2Cc3c(-c4cccc(F)c4)ccnc3O2)c1 (stereo not given),-6.5,.,.,.
C=CCN(C(=O)[C@@H](C1CC1)[C@@H](O)c1ccc2ccccc2c1)c1ccccc1,-7.5,.,.,.
Clc1ccc(-c2nc3cnccn3c2Nc2ccc3c(c2)OCO3)cc1,-1.3,-3.1,31.2*,-5.1
Cc1ccc(NC(=O)Cc2ccc(-c3ccccc3)cc2)nc1,-10.3,11.9*,-0.3,0.2
COc1ccc(OC)c(NC(=O)Nc2ccc3[nH]ccc3c2)c1,-9.6,.,.,.
Cc1ccc2occ(C3NC(C(=O)O)CS3)c(=O)c2c1 (stereo not given),8.3,0.7,31.3*,1.2
SMILES,sPLA2-III inh,IMP-1 inhibitor,PfM18AAP inh,VIM-2 inhibitor
COC(=O)C[C@@H]1CC[C@H]2[C@@H](COc3ccc(NC(=O)c4ccc(C(F)(F)F)cc4)cc3C(=O)N2C)O1,-0.5,.,.,.
CCN(CCO)c1nc(SC)nc2c1sc1nc(-c3ccco3)c3c(c12)CCC3,.,12.1*,8.9,1.2
CN(C)CCNC(=O)c1sc2nc(-c3ccccc3)cc(C(F)(F)F)c2c1N,-19.0,-1.5,2.7,11.8*
O=C(COc1ccc2c3c(c(=O)oc2c1)CCC3)N1CCCCC1,1.8,-1.5,0.4,12.0*
O=C(NCCCn1cccn1)c1cc(COc2ccc(F)cc2Cl)on1,0.5,-3.1,30.4*,-2.1
COc1cccc(C(C(=O)NC2CCCC2)N(C(=O)c2ccco2)c2ccccc2)c1OC (stereo not given),-2.8,-2.0,3.8,-2.0
CC(C)Oc1ccc2c3c(c(=O)oc2c1)CCC3,-0.2,-1.5,-6.3,8.6*
CN(CCOC(=O)c1cc2ccccc2o1)C1CN(Cc2cn(Cc3ccccc3F)nn2)S(=O)(=O)C1 (stereo not given),-2.5,.,.,.
N#CC1=C(S)N(c2ccccc2)C(c2ccc(-c3cccc(Cl)c3)o2)NC1=O (stereo not given),2.8,7.5*,-1.5,-4.0
